Screens deposited in PubChem by several laboratories.
STAT1 act – STAT1 signaling activation; AID 932; hit rate 2.6% among 200,000; NIH 3T3 STAT1-luciferase reporter, IFN-gamma, luminescence; 100% = IFN-gamma alone, no compound; activation (% of control), % at 5.5 µM;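 active means activation above the screen-wide mean activation plus 3 SD, cut at about 130% in these data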;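 further: raw ratio to IFN-gamma control signal so 100% means no change and 0% no light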
FLuc inh counter – counter-screen for luciferase assay inhibitors: firefly luciferase inhibition; P08659; ATPLite firefly luciferase biochemical luminescence, 10 min; inhibition, % at 10 µM; hit rate 1.5% among 200,000; AID 1006;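 active means inhibition above about 50% when tested at 10 µM, limit read from the data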
Target sequence (P08659 whole entry, looked up): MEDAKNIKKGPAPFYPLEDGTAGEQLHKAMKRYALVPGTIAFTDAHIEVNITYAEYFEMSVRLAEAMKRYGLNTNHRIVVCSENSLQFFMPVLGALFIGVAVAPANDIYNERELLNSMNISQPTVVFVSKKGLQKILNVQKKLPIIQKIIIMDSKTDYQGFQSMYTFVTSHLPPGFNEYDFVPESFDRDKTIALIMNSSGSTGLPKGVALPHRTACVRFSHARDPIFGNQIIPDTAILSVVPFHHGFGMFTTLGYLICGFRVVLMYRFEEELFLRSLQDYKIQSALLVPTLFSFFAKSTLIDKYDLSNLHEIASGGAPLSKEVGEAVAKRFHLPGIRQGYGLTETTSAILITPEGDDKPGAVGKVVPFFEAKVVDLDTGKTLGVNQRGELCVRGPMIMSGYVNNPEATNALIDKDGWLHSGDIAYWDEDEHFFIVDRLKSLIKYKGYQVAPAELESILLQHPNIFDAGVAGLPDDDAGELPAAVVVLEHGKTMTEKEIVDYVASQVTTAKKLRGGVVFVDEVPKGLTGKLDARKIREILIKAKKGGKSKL
FLuc stim CS – affects firefly luciferase, flagging false hits in luciferase stimulation screens | P08659 | ATPlite luciferase biochemical, luminescence, 10 min; 0 = ATP-free wells, 1 = DMSO control | activation factor at 10 µM | 200,000 tested, under 10 active;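 active means luciferase activation factor, scaled between plate controls, of at least 2 with compound at 10 µM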
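Assay system: Luciferase/luciferin detection reagent, cell-free biochemical luciferase assay / Read-out: luciferase activation / Benchmarks: No-ATP low control, compound-free enzyme-plus-ATP high control / Medium: PBS buffer for ATP / Detection: luminescence measurement of luciferase light output / Schedule: 10 min at ambient temperature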
Pf gamet viab – P. falciparum stage V gametocyte viability inhibition; P. falciparum stage V gametocytes, ATP luminescence, 24 h; inhibition, % at 10.9 µM; hit rate 0.065% among 150,000; AID 743093;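 active means inhibition above the mean plus 3 SD of compounds within the control limits, set per campaign, cut at about 38% in these data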;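 further: 0% = DMSO wells and 100% = medium only without gametocytes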
NF-kB neuron act – NF-kB expression increase, human neuronal cells. fold change at 12.5 µM. hit rate 1.6% among 190,000. NF-kB reporter expression; stronger effect = higher value; in the data active means fold change above about 3.3
APP 5'UTR act – activates APP 5'UTR luciferase reporter; SH-SY5Y APP 5'UTR luciferase reporter, luminescence; zero percent = DMSO vehicle wells; activation, % at 2 µM; hit rate 1% among 190,000; AID 1276;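 active means activation above a set limit, based on mean plus 3 SD of controls, cut at about 140% in these data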
STAT1 act conf – STAT1 activation, confirmation assay; shares compounds with STAT1 act; NIH 3T3 STAT1-luciferase reporter, IFN-gamma potentiation, luminescence; 100% = IFN-gamma EC80 alone, no compound; activation (% of control), % at 5.7 µM; hit rate 97% among 1,200; AID 1262;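 active means activation above a set limit carried over from the earlier primary STAT1 screen, cut at about 140% in these data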;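 further: simple ratio to median IFN-gamma plus DMSO wells so 0% means no light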
NFkB act – activates NF-kappaB, counter-screen to STAT1 activators; shares compounds with STAT1 act; HEK293T NF-kB luciferase reporter, TNF-alpha stimulated, luminescence; 100% = TNF-alpha with vehicle only; activation (% of control), % at 5.7 µM; hit rate 43% among 1,200;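 active means activation above the mean of solvent-only control wells plus 3 SD, set per campaign, cut at about 130% in these data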;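 further: TNF-alpha given at a submaximal dose yielding about 80% of full reporter signal; values are well signal over median control so 100% means no change and 0% no light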
STAT3 act 2 – human STAT3 activation in STAT1 activator counter-screen; U3A cells STAT3-luciferase reporter, IL-6, luminescence; cells lack STAT1; 100 = IL-6 alone, no compound effect; shares compounds with STAT1 act; activation (% of control), % at 5.7 µM; hit rate 46% among 1,200;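 active means activation above the solvent-only control well mean plus 3 SD, set per plate batch, cut at about 110% in these data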;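 further: 0% = no luminescence and 100% = median IL-6 plus DMSO wells; higher means more STAT3 reporter activation so hits are non-selective activators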
* = called active by the depositor; / = no result given. An excerpt weighted towards active compounds, which were near 3.5% of everything screened.

SMILES | STAT1 act | FLuc inh counter | FLuc stim CS | Pf gamet viab | NF-kB neuron act | APP 5'UTR act | STAT1 act conf | NFkB act | STAT3 act 2
Cn1cc(-c2nnc(-c3ccccc3)o2)c2ccccc21 | 159* | 59* | 0.4 | / | 5.2* | 130 | 258* | 118 | 130*
CC1(c2cccc3ccccc23)NC(=O)N(CC(=O)NC2CCS(=O)(=O)C2)C1=O (configuration not stated) | 100 | -2 | 1 | -18 | 0.94 | -16 | / | / | /
O=C(CCl)Nc1ccc2c(c1)OCO2 | 96 | 0 | 1 | 7 | 1.6 | -3 | / | / | /
Cc1nc(Nc2ccc3c(c2)OCCO3)c2c(C)c(C)sc2n1 | 97 | 2 | 1 | 15 | 1.1 | 12 | / | / | /
Clc1ccc(OCc2nc(-c3ccncc3)no2)c(Br)c1 | 152* | 25 | 0.8 | / | 4* | 250* | 233* | 141* | 123*
Fc1ccc(Oc2cnns2)cc1 | 99 | -6 | 1.1 | -12 | 1 | -2 | / | / | /
Cc1ccc(NC(=O)c2cc3c(s2)CCCC3)cc1 | 160* | 42 | 0.6 | 19 | 8.8* | 119 | 203* | 154* | 105
Cc1ccc(Nc2ncccc2C(=O)O)cc1C | 115 | 9 | 0.9 | / | 1.6 | 7 | / | / | /
CN(C)c1ccc(/C=C/c2nnnn2-c2ccccc2)cc1 | 172* | 10 | 0.9 | -26 | 3.9* | 132 | 187* | 134* | 118*
Cc1nc(NC(=O)c2cccs2)ccc1Br | 161* | 22 | 0.8 | / | 6.3* | 133 | 201* | 131 | 123*
Cc1ccc(Nc2ccccc2)cc1 | 96 | -3 | 1 | / | 1.2 | -4 | / | / | /
O=C(NC1=NCCS1)c1ccc(OCC2CCCO2)cc1 (configuration not stated) | 120 | 47 | 0.5 | / | 2.4 | 85 | / | / | /
CC(=Nc1ccc(C)cc1)c1sc2ccccc2c1O | 154* | 85* | 0.1 | / | 4.8* | 197* | 248* | 104 | 88
CCN(CC)c1ccc(NC(=O)c2ccccc2F)cc1 | 164* | 47 | 0.5 | / | 6.1* | 111 | 192* | 124 | 96
Cc1ccc(C(=O)NC(=S)Nc2ccccc2C(F)(F)F)c(C)c1 | 97 | -2 | 1 | / | 1.2 | / | / | / | /
Cc1cccc(/C=N\Nc2cn[nH]c(=O)c2Cl)c1 | 108 | 6 | 0.9 | / | 1.4 | 19 | / | / | /
O=C(/C=C\Nc1ccc2c(c1)OCO2)c1ccc(Cl)s1 | 157* | 87* | 0.1 | 1 | 0.96 | 164* | 200* | 88 | 83
N#CCN1CCC2(O)CCCCC2C1c1ccc2c(c1)OCO2 (configuration not stated) | / | / | / | -21 | / | / | / | / | /
CSc1nc2ccc(NC(=O)c3ccc(Cl)s3)cc2s1 | 186* | 6 | 0.9 | / | 1.5 | 138* | 181* | 140* | 104
O=C(NNC(=S)NC1CCCCC1)c1ccc2c(c1)OCO2 | 107 | 7 | 0.9 | -8 | 1.9 | 75 | / | / | /
COc1ccc2cc(CCNC(=O)c3cccs3)c(=O)[nH]c2c1 | 159* | -4 | 1 | / | 6.1* | 104 | 193* | 140* | 110
CCOC(=O)c1ccccc1N/C=C/C(=O)c1cccs1 | 112 | 7 | 0.9 | -13 | 1.3 | -3 | / | / | /
O=C(Nc1cccc([N+](=O)[O-])c1)Nc1ccc2c(c1)OCCO2 | 156* | 36 | 0.6 | 15 | 3.6* | 127 | 195* | 137* | 136*
CN(C)c1ccc(/C=N/N2C(=N)N(c3ccccc3)C(=S)C2=Nc2ccccc2)cc1 | 163* | / | / | / | / | 180* | 185* | 134* | 113*
O=C(Nc1nc2ccccc2s1)c1ccc(Cl)s1 | 156* | 32 | 0.7 | / | 4.8* | 156* | 231* | 141* | 109
SMILES | STAT1 act | FLuc inh counter | FLuc stim CS | Pf gamet viab | NF-kB neuron act | APP 5'UTR act | STAT1 act conf | NFkB act | STAT3 act 2
Cc1csc2nc(CSc3ccc(Cl)cc3)cn12 | 153* | 21 | 0.8 | / | 6* | 149* | 198* | 135* | 109
Fc1ccccc1N1CCN(c2ncnc3nc[nH]c23)CC1 | / | / | / | -5 | / | / | / | / | /
CC(C)Oc1ccc(CNC(=S)N/N=C/c2cccnc2)cc1 | 99 | -4 | 1 | / | 1.3 | 21 | / | / | /
Cc1occc1-c1nc(-c2ccncc2)no1 | 105 | 4 | 1 | -1 | 1.2 | -7 | / | / | /
Nc1cc2nn(-c3ccccc3)nc2cc1Cl | 166* | 49 | 0.5 | 1 | 4.4* | 199* | 238* | 133 | 151*
COc1ccc(/C=N/NC(=O)c2[nH]ncc2Br)c(OC)c1 | 155* | 85* | 0.2 | / | 1.8 | 26 | 162* | 122 | 114*
Cc1cc(=O)[nH]c(SCc2cn3ccccc3n2)n1 | 102 | 5 | 0.9 | 16 | 1.2 | -39 | / | / | /
COc1cc(/C=N/NC(=O)CSc2n[nH]c(=O)[nH]c2=O)cc(OC)c1O | 100 | -3 | 1 | 21 | 1 | 30 | / | / | /
COC(=O)CSc1nc2cc(C)ccc2cc1C#N | 156* | -1 | 1 | -21 | 6.3* | 138* | 224* | 142* | 106
O=C(Nc1ccccc1)C1=C(c2ccccc2)S(=O)(=O)CCS1(=O)=O | 78 | 1 | 1 | -37 | 0.27 | -87 | / | / | /
OCC(O)C1OC(Nc2ccc(Cl)cc2)C(O)C1O (configuration not stated) | / | / | / | 10 | / | / | / | / | /
O=C1CCCc2nc3c(cc21)C(O)Oc1ccccc1-3 (configuration not stated) | 105 | -1 | 1 | 12 | / | 10 | / | / | /
CC1=CC(c2ccccc2)=Nc2ccc(C)cc2N1 | 165* | 45 | 0.6 | -4 | 5.4* | 182* | 202* | 130 | 131*
COc1ccc(C(=O)NC2CCN(CC(=O)Nc3cccc(OC)c3)CC2)cc1 | / | / | / | 14 | / | / | / | / | /
Cc1nn(-c2ccccn2)c2c1-c1nc(N3CCOCC3)ncc1CC2 | 108 | -2 | 1 | / | 0.35 | 8 | / | / | /
